DSG3 Ab inh – inhibitors of pemphigus antibody binding to DSG3, primary screen, biochemical, bead-based, flow cytometry, scFv-GFP; 0.48% of 310,000 active; AID 588358, 2011; Desmoglein-3 (Homo sapiens), P32926; DSG3-coupled beads, scFv-anti-DSG3-GFP binding; active compounds read low; binding (percent of control), % at 10 µM;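 active means binding more than 3 SD below its plate's average and above zero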;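 further: hits lower antibody fragment binding to DSG3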
LMPTP block – LMPTP phosphatase inhibitors, primary screen, biochemical, fluorescence intensity, uHTS | recombinant LMPTP-A, OMFP fluorogenic substrate | inhibition, % at 20 µM | 0.22% of 360,000 active | Low molecular weight phosphotyrosine protein phosphatase (Homo sapiens), P24666 | AID 651560, 2012;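 active means compounds that cut the enzyme signal by at least half of the control window in the single-dose screen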
Target sequence (P24666 whole entry, looked up): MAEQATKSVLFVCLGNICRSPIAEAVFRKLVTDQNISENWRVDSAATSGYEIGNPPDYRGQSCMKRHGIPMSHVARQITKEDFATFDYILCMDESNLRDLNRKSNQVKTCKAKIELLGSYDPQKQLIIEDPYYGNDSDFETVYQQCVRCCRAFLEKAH
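material = LMPTP-A | quantity = 0.625 nM enzyme | reagent = OMFP substrate, 400 µM final | buffer or medium = Bis-Tris pH 6.0, DTT, detergent | detection = endpoint fluorescence intensity from OMFP dephosphorylation | dosing = single 20 µM dose | read-out basis = % inhibition relative to no-enzyme and uninhibited control wells | control set = no-enzyme and uninhibited controls | timing = 50 min at room temperature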
Scp-1 inhibitor – Scp-1 phosphatase inhibitors, primary screen, biochemical, colorimetric, uHTS | 0.88% of 340,000 active | inhibition, % at 20 µM | Recombinant Scp1, phosphopeptide, malachite green phosphate absorbance;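 active means inhibition above about 50% at 20 µM, limit read from the data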
Target sequence (Q9GZU7 76-261 limits assumed): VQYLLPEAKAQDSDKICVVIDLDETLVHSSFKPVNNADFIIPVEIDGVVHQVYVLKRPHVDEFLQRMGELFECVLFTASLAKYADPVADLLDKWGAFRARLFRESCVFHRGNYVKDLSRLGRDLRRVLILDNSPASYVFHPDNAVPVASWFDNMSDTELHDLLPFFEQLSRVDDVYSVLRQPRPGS
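System: truncated SCP-1 phosphatase (76-261aa); medium: Tris acetate buffer pH 5.5 with MgCl2 and Tween-20; incubation: 45 min room-temperature reaction, 5 min colour, 30 min stabiliser; compound: single 20 µM dose, 1% DMSO; reagent: Phosphorylated 17-residue peptide substrate; read-out: % inhibition at 20 µM; technique: colorimetric free-phosphate detection, absorbance 630 nm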
SUMO1-SIM PPI – modulators of SUMO1 protein-protein interactions, primary screen, biochemical, uHTS; AID 602429, 2012; Small ubiquitin-related modifier 1 (Homo sapiens), P63165; 0.33% of 360,000 active; SUMO1 binding to a labelled peptide, TR-FRET, 1 h; inhibition, % at 20 µM; in the data active means inhibition above about 37%
Target sequence (P63165 whole entry, looked up): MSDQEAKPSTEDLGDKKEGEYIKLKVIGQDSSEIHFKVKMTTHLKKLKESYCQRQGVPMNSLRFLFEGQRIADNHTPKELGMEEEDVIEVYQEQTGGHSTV
STEP block – STEP phosphatase inhibitors, primary screen, biochemical, fluorescence intensity, uHTS | Tyrosine-protein phosphatase non-receptor type 5 (Homo sapiens), P54829 | recombinant STEP, OMFP fluorogenic substrate | inhibition, % at 20 µM | 0.25% of 360,000 active | AID 588621, 2011;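 active means inhibition at 20 µM, scaled per plate between control wells, above about 37%, limit read from the data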
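Material: STEP (striatal-enriched tyrosine phosphatase) enzyme, cell-free | Medium: 50 mM Bis-Tris pH 6.0 with 2.5 mM DTT and 0.005% Tween 20 | Read-out: Percent inhibition scaled to no-enzyme and uninhibited-enzyme controls, plate-pattern corrected | Signal: Fluorescence read at 480 nm ex / 540 nm em | Times: 20 min reaction, room temperature, in the dark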
Numbers stand for hits. A selection: hits, their analogues and other compounds. The true share with any hit is near 1.7%.

Results for COC(=O)c1c(N)sc2c1CC(C)(C)OC2 ?
DSG3 Ab inh: inactive; LMPTP block: inactive; Scp-1 inhibitor: inactive; SUMO1-SIM PPI: inactive; STEP block: inactive

How did CC(=C/c1ccc(C(C)C)cc1)/C=N/NC(=O)Cn1nnnc1N do in these assays?
DSG3 Ab inh: inactive; LMPTP block: inactive; Scp-1 inhibitor: inactive; SUMO1-SIM PPI: inactive; STEP block: inactive

Results for COc1ccc(-n2ccc(=O)c(C(=O)Nc3ccc(S(=O)(=O)Nc4nccs4)cc3)n2)cc1 ?
DSG3 Ab inh: 49; LMPTP block: inactive; Scp-1 inhibitor: inactive; SUMO1-SIM PPI: inactive; STEP block: inactive

What do the screens show for `N#Cc1ccc(-c2ccc(F)cc2)nc1Oc1ccc(F)cc1`?
DSG3 Ab inh: 82.0; LMPTP block: inactive; Scp-1 inhibitor: inactive; SUMO1-SIM PPI: inactive; STEP block: inactive

What do the screens show for `CC(=O)c1ccc2c(c1)C1C=CCC1C(C(=O)O)N2` (stereo not given)?
LMPTP block: inactive; Scp-1 inhibitor: 75; SUMO1-SIM PPI: 60; STEP block: 70

How did Nc1c(/C=C2/C=CC(=O)C(O)=C2)c(=O)nc2sc(CC(=O)N3CCCCC3)nn12 do in these assays?
DSG3 Ab inh: inactive; LMPTP block: 65; Scp-1 inhibitor: 72; SUMO1-SIM PPI: 45; STEP block: inactive

How did CC1CCN(S(=O)(=O)c2ccc3c(c2)c(=O)c(C(=O)NCc2ccco2)cn3C)CC1 do in these assays?
DSG3 Ab inh: inactive; LMPTP block: inactive; Scp-1 inhibitor: inactive; SUMO1-SIM PPI: inactive; STEP block: inactive

Results for O=C(Cn1cnc2ccccc2c1=O)c1ccc(OC(F)F)cc1 ?
DSG3 Ab inh: 39; LMPTP block: inactive; Scp-1 inhibitor: inactive; SUMO1-SIM PPI: inactive; STEP block: inactive

What do the screens show for `O=C1S/C(=C\c2ccc(O)c([N+](=O)[O-])c2)C(=O)N1c1ccccc1Cl`?
DSG3 Ab inh: inactive; LMPTP block: inactive; Scp-1 inhibitor: inactive; SUMO1-SIM PPI: inactive; STEP block: inactive

How did CN1C(=O)/C(=C/c2ccc(C(=O)Nc3ccc(O)cc3C(=O)O)cc2)SC1=S do in these assays?
DSG3 Ab inh: inactive; LMPTP block: inactive; Scp-1 inhibitor: inactive; SUMO1-SIM PPI: inactive; STEP block: 98

How did CCOC(=O)C1=C(C)NC(C)=C(C(=O)OCC)C1C(=O)OCC(=O)NCCc1ccc(S(N)(=O)=O)cc1 do in these assays?
DSG3 Ab inh: inactive; LMPTP block: inactive; Scp-1 inhibitor: inactive; SUMO1-SIM PPI: inactive; STEP block: inactive

What do the screens show for `COc1cc(/C=N/NC(=O)c2ccncc2)ccc1OCC(=O)Nc1ccccc1`?
LMPTP block: inactive; Scp-1 inhibitor: inactive; SUMO1-SIM PPI: inactive; STEP block: inactive

How did CCCCn1c(N)c(N(CC(C)C)C(=O)COc2cc(C)ccc2Cl)c(=O)[nH]c1=O do in these assays?
DSG3 Ab inh: inactive; LMPTP block: inactive; Scp-1 inhibitor: inactive; SUMO1-SIM PPI: inactive; STEP block: inactive

How did Cc1ccc(S(=O)(=O)NCc2ccc3c(c2)cc(C)n3C)cc1 do in these assays?
DSG3 Ab inh: 71; LMPTP block: inactive; Scp-1 inhibitor: inactive; SUMO1-SIM PPI: inactive; STEP block: inactive

Results for Cc1cccc(NC(=O)CN2CCN(C(=O)CN3C(=O)NC4(CC(C)CC(C)(C)C4)C3=O)CC2)c1C (stereo not given) ?
DSG3 Ab inh: inactive; LMPTP block: inactive; Scp-1 inhibitor: inactive; SUMO1-SIM PPI: inactive; STEP block: inactive

Results for CSc1nc2ccc3nc(NC(=O)c4cccs4)sc3c2s1 ?
DSG3 Ab inh: inactive; LMPTP block: inactive; Scp-1 inhibitor: inactive; SUMO1-SIM PPI: 44; STEP block: inactive

What do the screens show for `FC(F)(F)c1nc2nccnc2[nH]1`?
DSG3 Ab inh: inactive; LMPTP block: inactive; SUMO1-SIM PPI: inactive; STEP block: inactive

What do the screens show for `COCCCNCC(O)COc1ccccc1F` (stereo not given)?
DSG3 Ab inh: inactive; LMPTP block: inactive; Scp-1 inhibitor: inactive; SUMO1-SIM PPI: inactive; STEP block: inactive

How did CCCN(CCC)C(=O)CC(c1ccc(F)cc1)c1ccco1 (stereo not given) do in these assays?
DSG3 Ab inh: inactive; LMPTP block: inactive; Scp-1 inhibitor: inactive; SUMO1-SIM PPI: inactive; STEP block: 48.1

Results for c1cnc2nc3c4ccccc4c4ccccc4c3nc2c1 ?
DSG3 Ab inh: 78; LMPTP block: inactive; Scp-1 inhibitor: inactive; SUMO1-SIM PPI: inactive; STEP block: inactive
